{"data": "Results collected from several papers", "target": "Mitogen-activated protein kinase 14 (MAPK14, Homo sapiens, UniProt Q16539)", "note": "Each line is one published result; the experiments were not run side by side."}
{"effect on": "binding", "technique": "competition with immobilised ligand", "concentration": "1 µM", "remaining binding": "99%", "SMILES": "CNC(=O)[C@@H]1CC[C@@H](n2c(-c3ccc4cnccc4c3)nc3ccc(C(=O)NCc4cccc(C(N)=O)c4)cc32)C1"}
{"effect on": "cell-free assay", "technique": "competition with immobilised ligand", "concentration": "1 µM", "remaining binding": "87%", "SMILES": "CNCc1ccccc1-c1csc([C@@H](C)Nc2nc(C)nc3cc(OC)c(OC)cc23)c1"}
{"effect on": "binding", "concentration": "1 µM", "remaining binding": "87%", "SMILES": "c1cnn2ncc(-c3ccnc(N4CCC45COC5)n3)c2c1"}
{"effect on": "cell-free assay", "technique": "competition with immobilised ligand", "concentration": "1 µM", "remaining binding": "100%", "SMILES": "CC(=O)c1c(NS(C)(=O)=O)c2cc(-c3ccc(Cl)cc3)c(-c3ccc(Cl)cc3Cl)nc2n(C)c1=O"}
{"effect on": "binding", "technique": "competition with immobilised ligand", "concentration": "1 µM", "remaining binding": "100%", "SMILES": "O=C(NCC1CCOCC1)c1n[nH]cc1NC(=O)c1c(F)cccc1F"}
{"effect on": "cell-free assay", "technique": "competition with immobilised ligand", "concentration": "0.1 µM", "remaining binding": "100%", "SMILES": "Cc1c[nH]c2nccc(Oc3c(F)cc(Nc4cc(Cl)nc(N)n4)cc3F)c12"}
{"effect on": "binding", "technique": "competition with immobilised ligand", "concentration": "0.5 µM", "remaining binding": "100%", "SMILES": "C[C@@H]1CN(c2ccc3ncc(-c4ccc5[nH]nc(C6CC6)c5c4)n3n2)C[C@H](C)O1"}
{"effect on": "binding", "technique": "competition with immobilised ligand", "concentration": "1 µM", "remaining binding": "100%", "SMILES": "O=C(c1ccc(Nc2ncc(Cl)c(-c3cc4ccccc4s3)n2)cc1)N1CCC(N2CCCC2)CC1"}
{"effect on": "binding", "concentration": "1 µM", "remaining binding": "100%", "SMILES": "CN(c1nccc(-c2cnn3ncccc23)n1)C1CC1"}
{"effect on": "cell-free assay", "technique": "competition with immobilised ligand", "concentration": "1 µM", "remaining binding": "94%", "SMILES": "COc1cc(-c2cn(C3CCc4ccccc4N(CC(F)(F)F)C3=O)nn2)ccc1-n1ccc(C)n1 (stereo not shown)"}
{"effect on": "binding", "technique": "competition with immobilised ligand", "concentration": "1 µM", "remaining binding": "100%", "SMILES": "COc1cnc(Nc2cccc(S(N)(=O)=O)c2)nc1N1CCN(c2ccccc2)CC1"}
{"effect on": "binding", "concentration": "1 µM", "remaining binding": "100%", "SMILES": "N[C@H]1CCN(c2nccc(-c3cnn4ncccc34)n2)C1"}
{"effect on": "binding", "technique": "competition with immobilised ligand", "concentration": "1 µM", "remaining binding": "96%", "SMILES": "O=C(NCCCN1CCOCC1)c1ccc(Nc2nccc(-c3cc4ccccc4s3)n2)cc1"}
{"effect on": "cell-free assay", "technique": "competition with immobilised ligand", "concentration": "1 µM", "remaining binding": "100%", "SMILES": "O=C(O)c1cc(-c2ccc(C3CCNCC3)cc2)c2ccc(-c3ccc(C(F)(F)F)cc3)cc2c1"}
{"effect on": "binding", "technique": "competition with immobilised ligand", "concentration": "10 µM", "remaining binding": "100%", "SMILES": "N#Cc1ccccc1CSc1nnc2c(n1)[nH]c1ccccc12"}
{"effect on": "binding", "technique": "competition with immobilised ligand", "concentration": "10 µM", "remaining binding": "85%", "SMILES": "c1cncc(-c2cccc(Nc3nccc(NC4CCCCC4)n3)c2)c1"}
{"effect on": "binding", "concentration": "1 µM", "remaining binding": "100%", "SMILES": "C[C@@H]1CCN(c2nccc(-c3cnn4ncccc34)n2)C1"}
{"effect on": "binding", "technique": "competition with immobilised ligand", "concentration": "1 µM", "remaining binding": "100%", "SMILES": "Cc1cnc(Nc2ccc(C(=O)N3CCC(N4CCCC4)CC3)cc2)nc1-c1cc2ccccc2s1"}
{"effect on": "cell-free assay", "technique": "competition with immobilised ligand", "concentration": "10 µM", "remaining binding": "100%", "SMILES": "CC(C)(C)c1ccc(-c2nc(CBr)nn2-c2cccc(O)c2)cc1"}
{"effect on": "binding", "concentration": "1 µM", "remaining binding": "100%", "SMILES": "F[C@@H]1CCN(c2nccc(-c3cnn4ncccc34)n2)C1"}
{"effect on": "cell-free assay", "technique": "competition with immobilised ligand", "concentration": "1 µM", "remaining binding": "100%", "SMILES": "CS(=O)(=O)c1cc(C2(NC(=O)c3cncc4c3cnn4-c3ccc(F)cc3)CC2)ccn1"}
{"effect on": "binding", "concentration": "1 µM", "remaining binding": "91%", "SMILES": "CN(C)c1nccc(-c2cnn3ncccc23)n1"}
{"effect on": "cell-free assay", "technique": "competition with immobilised ligand", "concentration": "5 µM", "remaining binding": "94%", "SMILES": "FC(F)(F)Oc1cccc(-c2cnc3ccc(-c4ccncc4)nn23)c1"}
{"effect on": "binding", "concentration": "1 µM", "remaining binding": "100%", "SMILES": "CC1CCCN1c1nccc(-c2cnn3ncccc23)n1 (stereo not shown)"}
{"effect on": "cell-free assay", "technique": "competition with immobilised ligand", "concentration": "1 µM", "remaining binding": "100%", "SMILES": "O=C1CCc2cc(Nc3cc(OC4CCOCC4)c([N+](=O)[O-])cc3Cl)ccc2N1"}
